Laboratory results from ChEMBL document CHEMBL1137607, “De novo discovery of serotonin N-acetyltransferase inhibitors” (J Med Chem, 2007).
Active and inactive are the calls of the source. No cut-off for these calls is given here.

How the values were obtained:
[1] = biological target: Serotonin N-acetyltransferase (Ovis aries) (UniProt Q29495); details: at 100 µM
[2] = biological target: Serotonin N-acetyltransferase (Ovis aries) (UniProt Q29495); details: at 100 µM; remark: listed apart in the source
[3] = biological target: T1, Serotonin N-acetyltransferase (Ovis aries, UniProt Q29495); experiment: Inhibition of ovine AANAT by spectrophotometric assay
[4] = biological target: Serotonin N-acetyltransferase (Ovis aries) (UniProt Q29495); details: at 100 µM; remark: listed apart in the source
[5] = biological target: Serotonin N-acetyltransferase (Ovis aries) (UniProt Q29495); experiment: Inhibition of ovine AANAT in presence of Triton X-100 at 25 uM by spectrophotometric assay
[6] = biological target: Serotonin N-acetyltransferase (Ovis aries) (UniProt Q29495); experiment: Inhibition of ovine AANAT at 25 uM by spectrophotometric assay
[7] = biological target: Serotonin N-acetyltransferase (Ovis aries) (UniProt Q29495); experiment: Inhibition of ovine AANAT at 25 uM by alpha-KD-coupled spectrophotometric assay
[8] = biological target: Serotonin N-acetyltransferase (Ovis aries) (UniProt Q29495); experiment: Inhibition of ovine AANAT at 25 uM by radioactive assay
[9] = biological target: Serotonin N-acetyltransferase (Ovis aries) (UniProt Q29495); details: at 100 µM; remark: listed apart in the source
[10] = Inhibition of melatonin biosynthesis in rat pinealocytes; format: functional, cell-based
[11] = biological target: Histone acetyltransferase KAT2B (Homo sapiens) (UniProt Q92831); experiment: Inhibition of PCAF HAT at 50 uM
Procedure, shortened: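 Radioactive HAT assay on purified PCAF HAT catalytic domain (10 nM), with histone H3 residues 1-20 (10 μM) as substrate, in 50 mM Tris-HCl pH 8.0, 1 mM DTT, 0.1 mM EDTA, 50 μg/mL BSA, 3.3% DMSO, 30 °C. Inhibitor tested at 0-50 μM. Started with 20 μM [14C]-AcCoA and quenched after 5 min. Gel separation, phosphorimaging against [14C]-BSA standard, no-enzyme background subtracted, duplicates.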

[12] = biological target: T1, Serotonin N-acetyltransferase; experiment: Inhibition of ovine AANAT by TLC-based radioactive assay
[13] = Toxicity in rat pinealocytes; format: cell-based; details: in vitro

T1 sequence (Q29495 whole entry): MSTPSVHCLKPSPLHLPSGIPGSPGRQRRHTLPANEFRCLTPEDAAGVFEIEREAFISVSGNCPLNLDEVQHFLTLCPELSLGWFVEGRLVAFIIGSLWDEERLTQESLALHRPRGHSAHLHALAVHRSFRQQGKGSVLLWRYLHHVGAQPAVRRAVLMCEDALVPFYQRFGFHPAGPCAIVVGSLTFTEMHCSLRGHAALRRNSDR
Chain of Serotonin N-acetyltransferase (Ovis aries) (Q29495 whole entry): as above
Chain of Histone acetyltransferase KAT2B (Homo sapiens) (Q92831 whole entry, looked up, the tested form may be a part): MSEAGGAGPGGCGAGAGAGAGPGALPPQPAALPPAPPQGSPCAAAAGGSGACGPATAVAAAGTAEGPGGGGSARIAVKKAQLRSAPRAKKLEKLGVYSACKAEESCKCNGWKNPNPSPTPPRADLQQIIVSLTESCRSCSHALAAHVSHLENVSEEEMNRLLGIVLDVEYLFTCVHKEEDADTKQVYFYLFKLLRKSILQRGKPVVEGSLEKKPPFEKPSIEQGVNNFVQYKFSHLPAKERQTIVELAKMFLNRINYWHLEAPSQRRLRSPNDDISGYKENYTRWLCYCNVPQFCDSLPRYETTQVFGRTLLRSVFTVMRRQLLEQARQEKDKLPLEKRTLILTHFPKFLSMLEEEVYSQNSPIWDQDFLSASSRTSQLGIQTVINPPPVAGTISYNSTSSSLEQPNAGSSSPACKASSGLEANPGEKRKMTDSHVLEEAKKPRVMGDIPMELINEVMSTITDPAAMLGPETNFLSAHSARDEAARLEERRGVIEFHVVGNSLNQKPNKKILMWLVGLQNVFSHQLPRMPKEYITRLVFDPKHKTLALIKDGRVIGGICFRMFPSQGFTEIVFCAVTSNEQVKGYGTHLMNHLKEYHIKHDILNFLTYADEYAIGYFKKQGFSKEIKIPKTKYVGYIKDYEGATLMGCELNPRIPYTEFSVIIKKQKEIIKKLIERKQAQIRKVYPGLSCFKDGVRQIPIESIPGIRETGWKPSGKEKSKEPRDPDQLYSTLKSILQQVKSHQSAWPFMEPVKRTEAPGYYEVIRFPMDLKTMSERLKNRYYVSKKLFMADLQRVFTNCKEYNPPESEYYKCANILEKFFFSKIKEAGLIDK

inhibition [1] [%]	inhibition [2] [%]	IC50 [3] [µM]	inhibition [4] [%]	inhibition [5] [%]	inhibition [6] [%]	inhibition [7] [%]	inhibition [9] [%]	SMILES	further results
23	50	–	–	–	–	–	–	O=C1CC(CC(=O)N/N=C/c2c(O)ccc3ccccc23)=NN1	–
–	–	402	74	–	–	–	–	O=C(O)COc1ccc(/C=N/NC(=O)c2ccc(OCc3ccccc3)cc2)cc1	–
–	–	–	–	41	52	56	–	COc1ccc(NC(=O)CN2C(=O)/C(=C3\SCN(CCS(=O)(=O)O)C3=O)c3ccccc32)cc1	inhibition [8]: 0%
30	41	–	13	–	–	–	64	COc1ccc(/C=N/c2ccc(CC(=O)O)cc2)cc1	–
24	42	–	–	–	–	–	–	COC(=O)Nc1ccc(S(=O)(=O)Nc2cc(OC)nc(OC)n2)cc1	–
80	99	15.8	99	–	–	–	70	O=C(CN1C(=O)C(C2SC(=S)N(CCS(=O)(=O)O)C2=O)c2ccccc21)Nc1ccccc1 (stereo not given)	–
–	–	–	–	61	70	47	–	CCc1ccc(/C=N/c2c(C)n(C)n(-c3ccccc3)c2=O)cc1	inhibition [8]: 0%
83	100	52.9	94	–	–	–	78	O=C(O)CCCCCN1C(=O)C(C2C(=O)Nc3ccccc32)SC1=S (stereo not given)	–
98	84	25.2	99	–	–	–	54	Cc1ccc(CN2C(=O)C(C3SC(=S)N(CCS(=O)(=O)O)C3=O)c3ccccc32)cc1 (stereo not given)	–
–	–	–	–	55	43	11	–	O=C(O)CCCCCN1C(=O)/C(=C2/C(=O)N(CC(=O)O)c3ccc(Br)cc32)SC1=S	–
–	–	–	–	41	52	21	–	O=C(O)CCCN1C(=O)/C(=C2/C(=O)Nc3ccc(Br)cc32)SC1=S	–
74	81	45.2	98	–	–	–	66	O=C(O)CCCCCN1C(=O)C(C2C(=O)N(Cc3ccc(F)cc3)c3ccccc32)SC1=S (stereo not given)	IC50 [10]: 100 µM; Activity [11]: inactive; IC50 [12]: 11.1 µM; Activity [13]: Non-toxic
60	65	–	–	–	–	–	28	COc1ccc(/N=N/c2ccc(S(=O)(=O)O)cc2)cc1	–
11	40	–	–	–	–	–	–	O=C(COc1ccc([N+](=O)[O-])cc1)N/N=C/c1ccccc1COc1ccccc1	–

SMILES	inhibition [1] [%]	inhibition [2] [%]	IC50 [3] [µM]	inhibition [4] [%]	inhibition [5] [%]	inhibition [6] [%]	inhibition [7] [%]	inhibition [9] [%]	further results
CC(C)Oc1ccc(C(=O)CC(=O)Nc2ccc(S(=O)(=O)F)cc2)cc1	–	–	–	–	59	43	0	–	–
CCOc1ccc(C(=O)CC(=O)Nc2ccc(S(=O)(=O)F)cc2)cc1OC	100	98	–	31	–	–	–	79	–
